This is an account of results in PMC10835327 (Heliyon, 2024).

This assay deals with HSA (human serum albumin) (Homo sapiens, UniProt P02768). Nature of the assay: intrinsic fluorescence quenching, double-logarithmic plot. The format is binding. Conditions: Tris-HCl pH 7.40, 298 K, no added metal ion. In outline: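 HSA (1.00 × 10−4 mol L−1) titrated stepwise with test compound dissolved in DMSO. Emission spectra recorded at 300–600 nm with excitation at 292 nm and both slits at 15 nm. Spectra taken at 291, 298, 304 and 310 K. Intensities corrected for inner-filter effect. Ka and n derived from double-logarithmic fit of intensity versus quencher concentration.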
HSA (human serum albumin), sequence (P02768 25-609): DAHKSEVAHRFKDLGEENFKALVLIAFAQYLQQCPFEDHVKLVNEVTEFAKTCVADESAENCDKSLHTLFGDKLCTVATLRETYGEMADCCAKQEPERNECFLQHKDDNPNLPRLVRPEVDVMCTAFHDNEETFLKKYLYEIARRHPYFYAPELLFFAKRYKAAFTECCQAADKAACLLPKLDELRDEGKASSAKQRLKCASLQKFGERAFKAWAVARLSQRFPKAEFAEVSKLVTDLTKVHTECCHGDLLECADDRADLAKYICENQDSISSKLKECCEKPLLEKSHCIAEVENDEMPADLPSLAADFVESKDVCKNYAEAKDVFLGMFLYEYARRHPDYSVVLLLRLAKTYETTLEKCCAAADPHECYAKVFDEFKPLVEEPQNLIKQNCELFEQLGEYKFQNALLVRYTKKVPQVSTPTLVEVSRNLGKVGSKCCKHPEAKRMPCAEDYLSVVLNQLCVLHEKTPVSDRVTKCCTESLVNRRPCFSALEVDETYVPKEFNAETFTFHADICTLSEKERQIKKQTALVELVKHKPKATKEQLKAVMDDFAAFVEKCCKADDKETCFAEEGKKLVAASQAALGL

Turning to `COC(=O)/C=C/c1ccc(O)c(OC)c1` [FAM, ferulic acid methyl ester], the “Ka/(L.mol^-1)” value (n = 1.0099) is 8.7256 × 10^4 ±1.1863 L∙mol^−1.
Take `COc1cc(/C=C/C(=O)O)ccc1O` [FA, ferulic acid]: the “Ka/(L.mol^-1)” value (n = 0.9857) is recorded as 2.5668 × 10^4 ±2.0417 L∙mol^−1.
